# Experimental data from ChEMBL document CHEMBL2016570, “Synthesis, biological evaluation, and molecular docking studies of 1,3,4-thiadiazol-2-amide derivatives as novel anticancer agents” (Bioorg Med Chem, 2012).
# The source made the active and inactive calls. No cut-off for these calls is given here.
# Key:
# MCF7 = assay: Antiproliferative activity against human MCF7 cells after 48 hrs by MTT assay; type: functional, cell-based; settings: MCF7, 48 h
# Summary of the method: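 MCF-7 cells were grown to log phase in RPMI 1640 with 10% FBS, diluted to 2 × 10⁴ cells/mL and seeded, then held 24 h at 37 °C, 5% CO₂. Compounds at pre-set concentrations went into six wells, with staurosporine as positive reference, for 48 h. MTT in PBS (2.5 mg/mL) was added, incubation ran overnight at 37 °C, and OD was read at 570 nm. Triplicate wells per concentration; assay run ≥3 times.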
# B16-F10 = assay: Antiproliferative activity against mouse B16F10 cells after 48 hrs by MTT assay; type: functional, cell-based; settings: B16-F10, 48 h
# [1] = Inhibition of bovine brain FAK after 20 mins by turbidimetry; set-up: species or system Bos taurus
# [2] = target: Focal adhesion kinase 1 (Homo sapiens) (UniProt Q05397); assay: Inhibition of FAK in human MCF7 cells at 2 to 8 uM by Western blot analysis; type: cell-based
# Focal adhesion kinase 1 (Homo sapiens), sequence (Q05397 2-1052 limits assumed): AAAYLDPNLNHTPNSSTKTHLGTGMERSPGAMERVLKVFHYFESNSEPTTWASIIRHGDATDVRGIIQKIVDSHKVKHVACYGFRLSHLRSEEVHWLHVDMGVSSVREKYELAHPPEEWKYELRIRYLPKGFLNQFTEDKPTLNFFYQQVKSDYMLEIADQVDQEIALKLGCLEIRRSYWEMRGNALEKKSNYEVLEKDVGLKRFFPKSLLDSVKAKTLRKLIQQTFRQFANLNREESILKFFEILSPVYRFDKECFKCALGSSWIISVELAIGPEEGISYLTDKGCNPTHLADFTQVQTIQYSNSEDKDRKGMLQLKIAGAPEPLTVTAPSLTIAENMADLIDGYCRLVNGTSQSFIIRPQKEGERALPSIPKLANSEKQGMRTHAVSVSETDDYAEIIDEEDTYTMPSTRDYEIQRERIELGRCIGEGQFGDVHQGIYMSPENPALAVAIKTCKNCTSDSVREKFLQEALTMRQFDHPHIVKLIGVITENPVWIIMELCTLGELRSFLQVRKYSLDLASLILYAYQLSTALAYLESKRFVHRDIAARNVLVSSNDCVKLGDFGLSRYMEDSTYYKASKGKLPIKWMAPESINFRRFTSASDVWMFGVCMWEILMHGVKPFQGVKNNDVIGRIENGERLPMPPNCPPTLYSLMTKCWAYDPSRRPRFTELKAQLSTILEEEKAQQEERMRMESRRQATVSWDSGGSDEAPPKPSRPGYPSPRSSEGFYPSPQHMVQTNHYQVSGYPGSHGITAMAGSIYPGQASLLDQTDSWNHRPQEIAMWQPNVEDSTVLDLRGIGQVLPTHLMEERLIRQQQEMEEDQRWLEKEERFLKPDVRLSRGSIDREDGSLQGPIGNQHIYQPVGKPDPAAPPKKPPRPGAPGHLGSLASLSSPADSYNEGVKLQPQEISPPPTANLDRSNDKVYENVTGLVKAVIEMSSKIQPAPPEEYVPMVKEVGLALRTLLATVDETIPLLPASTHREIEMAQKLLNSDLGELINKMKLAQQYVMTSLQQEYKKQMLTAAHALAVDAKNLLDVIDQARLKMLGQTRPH
# Summary of the method: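 After treatment, cells were PBS-washed and lysed in Tris/NaCl/PMSF/Na₃VO₄/NP-40/glycerol buffer with phosphatase and protease inhibitors, then spun at 12,000g for 5 min. Protein was measured by BCA, resolved on 10% SDS–PAGE and transferred to PVDF. Membranes were blocked in 5% nonfat milk for 2 h at room temperature, probed with primary antibodies overnight at 4 °C, then HRP secondary. Representative of three independent experiments.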
IC50 (MCF7) [µM],IC50 (B16-F10) [µM],IC50 [1] [µM],inhibition [2],Compound
1.12,1.14,6.89,,O=C(Nc1nnc(-c2ccccc2)s1)c1cc(Cl)ccc1O
1.28,1.28,7.25,,O=C(Nc1nnc(-c2ccccc2)s1)c1cc(Br)ccc1O
2.76,2.02,9.36,,O=C(Nc1nnc(-c2ccccc2)s1)c1ccccc1O
0.75,0.68,6.13,,O=C(Nc1nnc(-c2ccc(F)cc2)s1)c1cc(Cl)ccc1O
4.49,4.65,11.9,,O=C(Nc1nnc(-c2ccccc2)s1)c1ccc(Cl)cc1
0.45,0.31,5.32,Active,O=C(Nc1nnc(-c2ccc(Cl)cc2)s1)c1cc(Cl)ccc1O
0.67,0.56,5.85,,O=C(Nc1nnc(-c2ccc(Cl)cc2)s1)c1cc(Br)ccc1O
2.36,1.97,8.54,,Cc1ccc(-c2nnc(NC(=O)c3ccccc3O)s2)cc1
1.02,1.15,6.79,,O=C(Nc1nnc(-c2ccc(Cl)cc2)s1)c1ccccc1O

# Continued, compound first:
Compound,IC50 (MCF7) [µM],IC50 (B16-F10) [µM],IC50 [1] [µM],inhibition [2]
COc1ccc(-c2nnc(NC(=O)c3ccccc3)s2)cc1,1.55,1.58,7.71,
CN[C@@H]1C[C@H]2O[C@@](C)([C@@H]1OC)n1c3ccccc3c3c4c(c5c6ccccc6n2c5c31)C(=O)NC4 [STAUROSPORINE],3.07,,,
Cc1ccc(-c2nnc(NC(=O)c3ccccc3)s2)cc1,3.57,3.52,11.7,
O=C(Nc1nnc(-c2ccc(Cl)cc2)s1)c1ccccc1,4.85,4.06,12.7,
O=C(Cc1ccccc1)Nc1nnc(-c2ccc(Cl)cc2)s1,6.47,8.23,19.7,
COc1ccc(-c2nnc(NC(=O)c3ccccc3O)s2)cc1,2.17,1.39,7.47,
O=C(Nc1nnc(-c2ccccc2)s1)c1ccccc1,5.87,5.15,16.2,
O=C(Nc1nnc(-c2ccccc2)s1)c1ccc(F)cc1,4.85,4.36,14,
O=C(Nc1nnc(-c2ccc(F)cc2)s1)c1cc(Br)ccc1O,0.86,1.02,6.41,
Cc1ccc(-c2nnc(NC(=O)c3cccnc3)s2)cc1,4.52,3.88,12.4,
O=C(Nc1nnc(-c2ccc(F)cc2)s1)c1ccccc1,5.35,4.75,15.5,
COc1ccc(C(=O)Nc2nnc(-c3ccccc3)s2)cc1,1.83,1.75,7.89,
O=C(Nc1nnc(-c2ccc(F)cc2)s1)c1ccccc1O,1.21,1.16,7.02,
O=C(Cc1ccccc1)Nc1nnc(-c2ccc(Br)cc2)s1,7.52,9.06,21.5,
Cc1ccc(C(=O)Nc2nnc(-c3ccccc3)s2)cc1,3.28,2.76,9.84,
COc1ccc(-c2nnc(NC(=O)c3cccnc3)s2)cc1,2.99,2.36,9.75,
O=C(Nc1nnc(-c2ccccc2)s1)c1cccnc1,8.22,6.18,18.6,
